Results: ChEMBL document CHEMBL2157918, “Design and synthesis of 1H-1,2,3-triazoles derived from econazole as antitubercular agents” (Bioorg Med Chem Lett, 2012)
Values after ≈ are worked out from the molar mass of the structure shown.

What was measured:
[1] = tested on: Mycobacterium tuberculosis; assay: Antitubercular activity against Mycobacterium tuberculosis H37Rv expressing GFP after 7 days by reporter gene assay; assay type: functional; conditions: 168 h
Method in brief: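 Compound dissolved in DMSO, two-fold dilutions in 7H9 broth; Mtb H37Rv-GFP grown in Middlebrook 7H9, inoculum 2 × 10⁵ CFU/mL, exposed 7 days. Fluorescence read; MIC = lowest concentration inhibiting fluorescence by 90% versus bacteria-only wells.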

Candida albicans = assay: Antifungal activity against Candida albicans ATCC 90027 after 48 hrs by broth microdilution method; assay type: functional; conditions: ATCC 90027, 48 h
Method in brief: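 Broth microdilution with two-fold compound dilutions in tryptic soy broth. C. albicans grown in the same medium was exposed for 48 h. Growth was visualized with Alamar Blue. MIC was taken as the lowest concentration that inhibited the Alamar Blue color change.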

Vero = assay: Cytotoxicity against african green monkey Vero cells after 3 days by MTT assay; assay type: cell-based; conditions: Chlorocebus sabaeus, 72 h
Method in brief: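 Early-log-phase Vero cell suspension was exposed to serially diluted compounds (initially in DMSO) in RPMI 1640 for 3 days and read by MTT assay. Effect was normalized to DMSO-only wells and IC50 was calculated.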

[2] = Selectivity index, ratio of IC50 for african green monkey Vero cells to MIC90 for Mycobacterium tuberculosis H37Rv; assay type: functional
Method in brief: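 Vero cells in early log phase, in RPMI 1640, exposed to serial compound dilutions for 3 days; viability by MTT assay; effect normalized to DMSO-only wells, IC50 by curve fitting. SI = Vero IC50 over Mtb H37Rv-GFP MIC (90% fluorescence inhibition, 7-day 7H9 exposure, 2 × 10⁵ CFU/mL inoculum).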

[3] = tested on: Mycobacterium tuberculosis; assay: Ratio of econazole MIC90 to compound MIC90 for Mycobacterium tuberculosis H37Rv; assay type: functional

| Structure (SMILES) | MIC90 [1] | MIC (Candida albicans) | IC50 (Vero) | Selectivity Index [2] | Ratio [3] |
| --- | --- | --- | --- | --- | --- |
| CCCCc1cn(CC(OCc2ccc(Cl)cc2)c2ccc(Cl)cc2Cl)nn1 (stereo not given) | 128 µg/mL (≈ 292 µM) | > 256 µg/mL | 10.6 µg/mL (≈ 24.2 µM) | – | – |
| Clc1ccc(COC(Cn2ccnc2)c2ccc(Cl)cc2Cl)cc1 (stereo not given) [ECONAZOLE] | 16 µg/mL (≈ 41.9 µM) | 16 µg/mL (≈ 41.9 µM) | – | 1 | – |
| OCCc1cn(CC(OCc2ccc(F)cc2F)c2ccc(Cl)cc2Cl)nn1 (stereo not given) | 128 µg/mL (≈ 299 µM) | > 256 µg/mL | 33.7 µg/mL (≈ 78.6 µM) | – | – |
| Nc1ccc(-c2cn(CC(OCc3ccc(Cl)cc3)c3ccc(Cl)cc3Cl)nn2)cc1 (stereo not given) | 256 µg/mL (≈ 540 µM) | > 256 µg/mL | > 50 µg/mL | – | – |
| Clc1ccc(COC(Cn2ccnn2)c2ccc(Cl)cc2Cl)cc1 (stereo not given) | 64 µg/mL (≈ 167 µM) | > 256 µg/mL | > 12.5 µg/mL | – | – |
| Nc1cccc(-c2cn(CC(O)c3ccc(Cl)cc3Cl)nn2)c1 (stereo not given) | 32 µg/mL (≈ 91.6 µM) | > 256 µg/mL | 26.8 µg/mL (≈ 76.7 µM) | – | – |
| Clc1ccc(COC(Cn2nnc3ccccc32)c2ccc(Cl)cc2Cl)cc1 (stereo not given) | 128 µg/mL (≈ 296 µM) | > 256 µg/mL | > 12.5 µg/mL | – | – |
| CC(C)(C)c1cn(CC(O)c2ccc(Cl)cc2Cl)nn1 (stereo not given) | 32 µg/mL (≈ 102 µM) | 256 µg/mL (≈ 815 µM) | 33.9 µg/mL (≈ 108 µM) | – | – |
| Nc1ccc(-c2cn(CC(O)c3ccc(Cl)cc3Cl)nn2)cc1 (stereo not given) | 32 µg/mL (≈ 91.6 µM) | > 256 µg/mL | 33.9 µg/mL (≈ 97.2 µM) | – | – |
| OCCc1cn(CC(OCc2ccc(Cl)cc2)c2ccc(Cl)cc2Cl)nn1 (stereo not given) | > 256 µg/mL | > 256 µg/mL | 24.3 µg/mL (≈ 57 µM) | – | – |
| Clc1ccc(COC(Cn2cc(-c3ccccn3)nn2)c2ccc(Cl)cc2Cl)cc1 (stereo not given) | 256 µg/mL (≈ 557 µM) | > 256 µg/mL | > 50 µg/mL | – | – |
| OC(Cn1cc(C2CCCCC2)nn1)c1ccc(Cl)cc1Cl (stereo not given) | 16 µg/mL (≈ 47 µM) | > 256 µg/mL | 31.9 µg/mL (≈ 93.9 µM) | 1 | – |
| OC(Cn1cc(-c2ccccn2)nn1)c1ccc(Cl)cc1Cl (stereo not given) | 32 µg/mL (≈ 95.5 µM) | – | – | – | – |
| CC(C)(C)c1cn(CC(OCc2ccc(Cl)cc2)c2ccc(Cl)cc2Cl)nn1 (stereo not given) | > 256 µg/mL | > 256 µg/mL | > 25 µg/mL | – | – |
| OCCc1cn(CC(OCc2ccc(OC(F)(F)F)cc2)c2ccc(Cl)cc2Cl)nn1 (stereo not given) | > 64 µg/mL | > 64 µg/mL | – | – | – |
| CCCCc1cn(CC(OCc2ccc(F)cc2F)c2ccc(Cl)cc2Cl)nn1 (stereo not given) | > 256 µg/mL | > 256 µg/mL | 21 µg/mL (≈ 47.7 µM) | – | – |
| Clc1ccc(COC(Cn2cc(C3CCCCC3)nn2)c2ccc(Cl)cc2Cl)cc1 (stereo not given) | > 256 µg/mL | > 256 µg/mL | > 12.5 µg/mL | – | – |
| OCCc1cn(CC(O)c2ccc(Cl)cc2Cl)nn1 (stereo not given) | 256 µg/mL (≈ 847 µM) | > 256 µg/mL | 274 µg/mL (≈ 907 µM) | – | – |
| CO[C@H]1/C=C/O[C@@]2(C)Oc3c(C)c(O)c4c(O)c(c(/C=N/N5CCN(C)CC5)c(O)c4c3C2=O)NC(=O)/C(C)=C\C=C\[C@H](C)[C@H](O)[C@@H](C)[C@@H](O)[C@@H](C)[C@H](OC(C)=O)[C@@H]1C [RIFAMPIN] | 0.0625 µg/mL (≈ 0.0759 µM) | – | – | – | – |
| Nc1cccc(-c2cn(CC(OCc3ccc(Cl)cc3)c3ccc(Cl)cc3Cl)nn2)c1 (stereo not given) | > 256 µg/mL | > 256 µg/mL | > 50 µg/mL | – | – |
| CCCCc1cn(CC(OCc2ccc(OC(F)(F)F)cc2)c2ccc(Cl)cc2Cl)nn1 (stereo not given) | > 256 µg/mL | > 256 µg/mL | 63.4 µg/mL (≈ 130 µM) | – | – |
| OCc1cn(CC(O)c2ccc(Cl)cc2Cl)nn1 (stereo not given) | > 256 µg/mL | – | > 100 µg/mL | – | – |
| CCCCc1cn(CC(O)c2ccc(Cl)cc2Cl)nn1 (stereo not given) | 8 µg/mL (≈ 25.5 µM) | > 256 µg/mL | 23.3 µg/mL (≈ 74.1 µM) | 1 | 2 |
| OCc1cn(CC(OCc2ccc(Cl)cc2)c2ccc(Cl)cc2Cl)nn1 (stereo not given) | > 256 µg/mL | > 256 µg/mL | 19.8 µg/mL (≈ 48 µM) | – | – |
| OC(Cn1ccnn1)c1ccc(Cl)cc1Cl (stereo not given) | 256 µg/mL (≈ 992 µM) | > 256 µg/mL | > 200 µg/mL | – | – |
| OC(Cn1nnc2ccccc21)c1ccc(Cl)cc1Cl (stereo not given) | > 256 µg/mL | > 256 µg/mL | > 100 µg/mL | – | – |
